# Reference: ChEMBL document CHEMBL1132975, “2',6'-Dimethylphenoxyacetyl: a new achiral high affinity P(3)-P(2) ligand for peptidomimetic-based HIV protease inhibitors” (J Med Chem, 2000)
# Assays:
# [1] = Half life for the clearance after intravenous (iv) administration of dose of 1 mg/kg; type: ADME, organism-based; design: dose 1 mg/kg, route intravenous; conditions: in vivo
# [2] = test system: Human immunodeficiency virus 1; test: Effective concentration to inhibit replication of viral strain HIV-1 IIIB in acutely infected C8166T cells; type: functional, organism-based; conditions: Human immunodeficiency virus 1, C8166T
# Method in brief: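 HIV-1 IIIB infected C8166 T cells at MOI 0.001 in complete medium, then cultured 3 days with serially diluted inhibitor. Extracellular p24 core antigen was measured by ELISA on pooled supernatants (8 replicas) to give percent inhibition. EC50 came from a nonlinear Hill fit.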
# [3] = Area Under the Curve (AUC) for the compound is evaluated after the oral administration at 5 mg/kg.; type: ADME, organism-based; design: dose 5 mg/kg, route oral; conditions: in vivo
# [4] = Oral bioavailability in rat (dose 5 mg/kg); type: ADME, organism-based; conditions: in vivo
# [5] = biological target: T1, Human immunodeficiency virus type 1 protease (Human immunodeficiency virus 1, UniProt Q72874); test: In vitro inhibition of HIV-1.
# [6] = test system: Human immunodeficiency virus 2; test: The binding affinity is evaluated for viral strains HIV-2 ROD.; type: functional, organism-based
# [7] = test system: Human immunodeficiency virus 1; test: The binding affinity is evaluated for viral strains HIV-1 IIIB; type: functional, organism-based
# [8] = biological target: T1, Human immunodeficiency virus type 1 protease; test: The inhibitory concentration was evaluated for viral strains HIV-2 ROD using a HIV protease HPLC based assay.
# [9] = test system: Human immunodeficiency virus 2; test: Effective concentration to inhibit replication of viral strain HIV-2 ROD in acutely infected C8166T cells; type: functional, organism-based; conditions: Human immunodeficiency virus 2, C8166T
# [10] = test system: Human immunodeficiency virus 2; test: The binding affinity is evaluated for viral strains HIV-2 ROD; type: functional, organism-based
# [11] = Half life for the clearance after intravenous (iv) administration of 1 mg/kg; type: ADME, organism-based; design: dose 1 mg/kg, route intravenous; conditions: in vivo
# [12] = The plasma concentration is evaluated after oral administration of 5 mg/kg; type: ADME, organism-based; design: dose 5 mg/kg, route oral
# [13] = The compound was evaluated for oral bioavailability in the rat at a peroral (po) dose of 5 mg/kg; type: ADME, organism-based; conditions: in vivo
# [14] = The plasma concentration is evaluated after oral administration a dose of 5 mg/kg; type: ADME, organism-based; design: dose 5 mg/kg, route oral
Compound,EC50 [2] [nM],IC50 [5] [nM],also measured
Cc1cc(S[C@@H]2CCN(C[C@@H](O)[C@H](Cc3ccccc3)NC(=O)COc3c(C)cccc3C)[C@H](C(=O)NC(C)(C)C)C2)nc(C)n1,1,1.5,half-life [1]: 102 min; AUC [3]: 1670 nM·h; bioavailability [4]: 29%
CC(C)(C)NC(=O)[C@@H]1C[C@H](OCc2ccncc2)CCN1C[C@@H](O)[C@H](Cc1ccccc1)NC(=O)O[C@@H]1CCOC1,–,260,–
Cc1cccc(C)c1CCC(=O)N[C@@H](Cc1ccccc1)[C@H](O)CN1CC[C@@H](OCc2ccncc2)C[C@H]1C(=O)NC(C)(C)C,–,2400,–
CC(C)[C@H](NC(=O)c1ccc2ccccc2n1)C(=O)N[C@@H](Cc1ccccc1)[C@H](O)CN1CC[C@@H](OCc2ccncc2)C[C@H]1C(=O)NC(C)(C)C,5,–,Ki [6]: 0.13 nM; Ki [7]: 0.031 nM; IC50 [8]: 10 nM; EC50 [9]: 25 nM
CC(C)(C)NC(=O)[C@@H]1C[C@H](OCc2ccncc2)CCN1C[C@@H](O)[C@H](Cc1ccccc1)NC(=O)CCCc1ccccc1,–,> 20000,–
CC(C)(C)NC(=O)[C@@H]1C[C@H](OCc2ccncc2)CCN1C[C@@H](O)[C@H](Cc1ccccc1)NC(=O)COc1ccccc1,–,1100,–
Cc1cccc(C)c1COC(=O)N[C@@H](Cc1ccccc1)[C@H](O)CN1CC[C@@H](OCc2ccncc2)C[C@H]1C(=O)NC(C)(C)C,–,420,–
CC(C)(C)NC(=O)[C@@H]1C[C@H](OCc2ccncc2)CCN1C[C@@H](O)[C@H](Cc1ccccc1)NC(=O)/C=C/c1ccccc1,–,11000,–
Cc1c(O)cccc1C(=O)N[C@@H](Cc1ccccc1)[C@H](O)CN1CC[C@@H](OCc2ccncc2)C[C@H]1C(=O)NC(C)(C)C,32,12,–
Cc1cccc(C)c1OCC(=O)N[C@@H](Cc1ccccc1)[C@H](O)CN1CC[C@@H](Sc2ccncc2)C[C@H]1C(=O)NC(C)(C)C,2,–,Ki [10]: 0.023 nM; Ki [7]: 0.006 nM; AUC [3]: 1770 nM·h; bioavailability [4]: 61%; half-life [11]: 24 min; EC50 [9]: 3 nM
Cc1ccccc1OCC(=O)N[C@@H](Cc1ccccc1)[C@H](O)CN1CC[C@@H](OCc2ccncc2)C[C@H]1C(=O)NC(C)(C)C,–,120,–
CC(C)(C)NC(=O)[C@@H]1C[C@H](OCc2ccncc2)CCN1C[C@@H](O)[C@H](Cc1ccccc1)NC(=O)CCc1ccccc1,–,1400,–
Cc1ccccc1COC(=O)N[C@@H](Cc1ccccc1)[C@H](O)CN1CC[C@@H](OCc2ccncc2)C[C@H]1C(=O)NC(C)(C)C,–,210,–
Cc1cccc(C)c1OC(C)C(=O)N[C@@H](Cc1ccccc1)[C@H](O)CN1CC[C@@H](OCc2ccncc2)C[C@H]1C(=O)NC(C)(C)C (stereo not given in full),–,20,–
Cc1cccc(C)c1OCC(=O)N[C@@H](Cc1ccccc1)[C@H](O)CN1CC[C@@H](OCc2ccncc2)C[C@H]1C(=O)NC(C)(C)C,24,7,–
CC(C)(C)NC(=O)[C@@H]1C[C@H](OCc2ccncc2)CCN1C[C@@H](O)[C@H](Cc1ccccc1)NC(=O)OCc1ccccc1,–,400,–
Cc1cccc(C)c1OCC(=O)N[C@@H](Cc1ccccc1)[C@H](O)CN1CC[C@@H](SCc2ccncc2)C[C@H]1C(=O)NC(C)(C)C,4,1.8,Cmax [12]: 1660 nM; AUC [3]: 1710 nM·h; bioavailability [13]: 22%; half-life [11]: 42 min
Cc1cccc(C)c1OCC(=O)N[C@@H](Cc1ccccc1)[C@H](O)CN1CC[C@@H](SCc2cccnc2)C[C@H]1C(=O)NC(C)(C)C,6,1.7,Cmax [14]: 2320 nM; AUC [3]: 3260 nM·h; bioavailability [4]: 37%; half-life [11]: 30 min
Cc1ccccc1CCC(=O)N[C@@H](Cc1ccccc1)[C@H](O)CN1CC[C@@H](OCc2ccncc2)C[C@H]1C(=O)NC(C)(C)C,–,2500,–
Cc1cccc(C)c1OCC(=O)N[C@@H](Cc1ccccc1)[C@H](O)CN1C[C@H]2CCCC[C@H]2C[C@H]1C(=O)NC(C)(C)C,100,8.4,–
Cc1cccc(C)c1OCC(=O)N[C@@H](Cc1ccccc1)[C@H](O)CN(CC(C)C)S(=O)(=O)c1ccc(N)cc1,20,2.6,–
CC(C)(C)NC(=O)[C@@H]1C[C@H](OCc2ccncc2)CCN1C[C@@H](O)[C@H](Cc1ccccc1)NC(=O)CSc1ccccc1,–,4200,–
